Measurements collected from several papers.
Lines come from different studies, so protocols differ.
Target: High affinity nerve growth factor receptor (NTRK1, Homo sapiens, UniProt P04629)

CNC(=O)c1ccc(Nc2ncc(C(F)(F)F)c(NCc3nccnc3N(C)S(C)(=O)=O)n2)cc1
remaining binding (binding, competition with immobilised ligand; 1 µM): 13%

Cc1ccc(NC(=O)c2ccc(CN3CCN(C)CC3)cc2)cc1Nc1nc(-c2cccnc2)cs1
remaining signal (cell-free assay; 0.5 µM): 97.1%

CN(C)C1CCN(CC#Cc2nn(C3CCCC3)c3nc(NCc4ccccc4)ncc23)C1 (centres unmarked)
inhibition (enzyme activity, inhibitor, FRET; 1 µM): 17%

Cc1[nH]c(/C=C2\C(=O)Nc3ccc(F)cc32)c(C)c1C(=O)N[C@H]1CCN(C(=O)N(C)C)C1
remaining activity (enzyme activity, inhibitor; 1 µM): 5%

FC(F)(F)Oc1cccc(-c2cnc3ccc(-c4ccncc4)nn23)c1
activity vs control (enzyme activity, inhibitor, radiometric; 5 µM): 15%

CCN(CC)c1ccc(C2=NNC(=O)CC2C)cc1[N+](=O)[O-] (centres unmarked)
remaining activity (enzyme activity, inhibitor; 10 µM): 118%

CCOCCn1cc(C(=O)Nc2ccc(-n3nc(-c4cccnc4)cc3C(F)(F)F)cn2)ccc1=O
remaining binding (cell-free assay, competition with immobilised ligand; 1 µM): 100%

O=C(Nc1cnn2ccc(N3CCC[C@@H]3c3cc(F)ccc3F)nc12)N1CC[C@H](O)C1
inhibition (enzyme activity, inhibitor, FRET; 1 µM): 100%

CC(C)(C)c1nc2c(s1)c1nc(N)ncc1c1ccc(NS(=O)(=O)c3c(F)cccc3F)c(F)c12
remaining activity (enzyme activity, inhibitor, radiometric; 1 µM): 54%

CNC(=O)Nc1ccc2c(c1)CC[C@@]21OC(=O)N(CC(=O)N(Cc2ccc(F)cc2)[C@@H](C)C(F)(F)F)C1=O
remaining binding (cell-free assay, competition with immobilised ligand; 1 µM): 81%

Cc1sc(C(=O)NC2COC2)cc1-n1cc(NC(=O)Nc2c(F)cccc2Cl)cn1
remaining activity (enzyme activity, inhibitor; 10 µM): 81%

FC(F)c1nc2ccccc2n1-c1nc(N2CCOCC2)nc(N2CCOCC2)n1
remaining activity (enzyme activity, inhibitor; 10 µM): 83%

COc1cc(-c2cn(C3CCc4ccccc4N(CC(F)(F)F)C3=O)nn2)ccc1-n1ccc(C)n1 (centres unmarked)
remaining binding (cell-free assay, competition with immobilised ligand; 1 µM): 63%

CCN(CC)CCNC(=O)c1c(C)[nH]c(/C=C2\C(=O)Nc3ccc(F)cc32)c1C
remaining activity (enzyme activity, inhibitor; 1 µM): 2%

Cc1ccc(C(=O)NCc2ccsc2)cc1C#Cc1cn(C(C)C)c2ncnc(N)c12
activity vs control (enzyme activity, inhibitor; 1 µM): 74%

O=C(Nc1ccc(I)cc1)Nc1cccc(C(=O)Nc2ccc3[nH]ncc3c2)c1
inhibition (enzyme activity, inhibitor, FRET; 1 µM): 47.4%

O=C(Nc1cnn(-c2csc(C(=O)NC3COC3)c2)c1)Nc1c(F)cccc1Cl
remaining activity (enzyme activity, inhibitor; 5 µM): 87.8%

Cc1ccc(NC(=O)c2ccc(C)c(C(F)(F)F)c2)cc1C#Cc1nn(C2CCC(O)CC2)c2ncnc(N)c12 (centres unmarked)
remaining signal (cell-free assay; 10 µM): 72%

CN(c1nccc(-c2cnn3ncccc23)n1)C1CC1
remaining signal (cell-free assay; 1 µM): 100%

Nc1cnc(N2CCc3cc(S(=O)(=O)Nc4c(F)cc(Cl)cc4F)cc(N4CCCC4=O)c32)nc1
remaining binding (cell-free assay, competition with immobilised ligand; 1 µM): 100%

O=C(Nc1ccc2[nH]ncc2c1)c1cccc(NC(=O)c2cc(C(F)(F)F)ccc2F)c1
inhibition (enzyme activity, inhibitor, FRET; 1 µM): 34%

O=C1Nc2ccc(Cl)cc2C1=Cc1cc(Cl)c(O)c(Cl)c1
remaining signal (cell-free assay; 0.5 µM): 87.4%

CCS(=O)(=O)c1cc2cc(C[C@](O)(CC(C)(C)c3ccc(F)cc3C(N)=O)C(F)(F)F)[nH]c2cn1
remaining binding (cell-free assay, competition with immobilised ligand; 1 µM): 82%

O=C(Cc1ccc(C(F)(F)F)cc1)Nc1cccc(C(=O)Nc2ccc3[nH]ncc3c2)c1
inhibition (enzyme activity, inhibitor, FRET; 1 µM): 46%

O=C1NC(=O)c2cc(Nc3ccc(F)cc3)c(Nc3ccc(F)cc3)cc21
remaining signal (cell-free assay; 0.5 µM): 93.6%

O=C(Nc1cccc(C(=O)Nc2ccc3[nH]ncc3c2)c1)Nc1ccccc1F
inhibition (enzyme activity, inhibitor, FRET; 1 µM): 42.7%

CN(C)C(=O)Cn1cc(-c2nc(C3(c4ccc(-c5cnc(N)nc5)cc4)CC3)no2)cn1
remaining binding (cell-free assay, competition with immobilised ligand; 1 µM): 100%

O=C(Nc1cccc(C(=O)Nc2ccc3[nH]ncc3c2)c1)Nc1ccccc1Cl
inhibition (enzyme activity, inhibitor, FRET; 1 µM): 37.7%

CCC(=N\O)/C(C)=C/c1ccc(F)cc1
remaining binding (cell-free assay, competition with immobilised ligand; 1 µM): 83%
